Laboratory results from ChEMBL document CHEMBL4616723, “Discovery of Antibacterials That Inhibit Bacterial RNA Polymerase Interactions with Sigma Factors” (J Med Chem, 2020).
≈ marks a conversion by molar mass, not a printed value. Calls of active or inactive are those of the source. No cut-off for these calls is given here.

Key:
Staphylococcus aureus [1] = experiment: Effect on total protein level in Staphylococcus aureus ATCC 29213 at 1/4 to 1/8 times MIC; format: functional, organism-based
[2] = Therapeutic index, ratio of CC50 for human HepG2 cells to MIC for Streptococcus pneumoniae ATCC 49619; format: toxicity; settings: read-out: TI
Staphylococcus aureus [3] = experiment: Bacteriostatic activity against Staphylococcus aureus ATCC 25923 at 16 times MIC measured over 6 hrs by time kill assay; format: functional, organism-based
[4] = Inhibition of Escherichia coli RNAP/sigma-70 protein-protein interaction assessed as reduction in RNA synthesis preincubated for 10 mins followed by sigma-70/DNA template/AGU/ApU/alpha [32P]GTP addition and measured after 10 mins by phosphorimaging analysis
Streptococcus agalactiae [5] = experiment: Bacteriostatic activity against Streptococcus agalactiae ATCC 12386 at 16 times MIC measured over 6 hrs by time kill assay; format: functional, organism-based
Streptococcus agalactiae [6] = experiment: Bactericidal activity against Streptococcus agalactiae ATCC 12386 assessed as decrease in CFU count at 16 times MIC measured over 6 hrs by time kill assay; format: functional, organism-based
Enterobacter cloacae = experiment: Antibacterial activity against Enterobacter cloacae ATCC 13047 after 20 hrs by CLSI based-broth microdilution method; format: functional; settings: subsp. cloacae ATCC 13047, 20 h
Streptococcus pneumoniae [7] = experiment: Bacteriostatic activity against Streptococcus pneumoniae ATCC 49619 at 1 times MIC measured over 6 hrs by time kill assay; format: functional, organism-based
Escherichia coli = experiment: Antibacterial activity against Escherichia coli ATCC 25922 after 20 hrs by CLSI based-broth microdilution method; format: functional; settings: ATCC 25922, 20 h
Staphylococcus aureus [8] = experiment: Antibacterial activity against Staphylococcus aureus ATCC 25923 after 20 hrs by CLSI based-broth microdilution method; format: functional; settings: ATCC 25923, 20 h
[9] = system: Staphylococcus saprophyticus; experiment: Antibacterial activity against Staphylococcus saprophyticus ATCC 15305 after 20 hrs by CLSI based-broth microdilution method; format: functional; settings: subsp. saprophyticus ATCC 15305, 20 h
Staphylococcus aureus [10] = experiment: Bactericidal activity against Staphylococcus aureus ATCC 25923 assessed as decrease in CFU count at 16 times MIC measured over 6 hrs by time kill assay; format: functional, organism-based
Streptococcus pneumoniae [11] = experiment: Antibacterial activity against Streptococcus pneumoniae ATCC 49619 assessed as reduction in pneumolysin release at 0.25 to 0.5 times MIC incubated for 16 to 20 hrs by Western blot analysis; format: functional, organism-based
Outline: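 Overnight static culture in brain–heart infusion broth, with or without serially diluted compound; rifampicin and ceftriaxone controls at twofold dilutions from 2 to 0.002 μg/mL; untreated control. […] Western blot probed with rabbit polyclonal anti-pneumolysin (1:1000) and HRP anti-rabbit secondary, ECL chemiluminescence; band intensity normalized to untreated control.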

Pseudomonas aeruginosa = experiment: Antibacterial activity against Pseudomonas aeruginosa ATCC 27853 after 20 hrs by CLSI based-broth microdilution method; format: functional; settings: ATCC 27853, 20 h
Streptococcus pneumoniae [12] = experiment: Bactericidal activity against Streptococcus pneumoniae ATCC 49619 at 4 to 16 times MIC measured over 6 hrs by time kill assay; format: functional, organism-based
Enterococcus faecalis = experiment: Antibacterial activity against Enterococcus faecalis ATCC 19433 after 20 hrs by CLSI based-broth microdilution method; format: functional; settings: ATCC 19433, 20 h
Staphylococcus aureus [13] = experiment: Effect on total DNA level in Staphylococcus aureus ATCC 29213 at 1/4 to 1/8 times MIC by fluorimetric method; format: functional, organism-based
[14] = system: Staphylococcus epidermidis; experiment: Antibacterial activity against Staphylococcus epidermidis ATCC 12228 after 20 hrs by CLSI based-broth microdilution method; format: functional; settings: ATCC 12228, 20 h
Staphylococcus aureus [15] = experiment: Antibacterial activity against Staphylococcus aureus ATCC 29213 after 20 hrs by CLSI based-broth microdilution method; format: functional; settings: ATCC 29213, 20 h
Bacillus subtilis [16] = experiment: Inhibition of RNAP subunit beta' interaction with sigma factor A assessed as diffusion of RNAP into cytosolic region at 1 to 2 times MIC incubated for 15 mins by confocal microscopy
HepG2 = experiment: Cytotoxicity against human HepG2 cells after 48 to 72 hrs by MTT assay; format: cell-based
Klebsiella pneumoniae = experiment: Antibacterial activity against Klebsiella pneumoniae ATCC 700603 after 20 hrs by CLSI based-broth microdilution method; format: functional; settings: ATCC 700603, 20 h
Streptococcus pneumoniae [17] = experiment: Bacteriostatic activity against Streptococcus pneumoniae ATCC 49619 assessed as decrease in bacterial growth at 4 to 16 times MIC measured over 6 hrs by time kill assay relative to control; format: functional
[18] = Therapeutic index, ratio of CC50 for human A549 cells to MIC for Streptococcus pneumoniae ATCC 49619; format: toxicity; settings: read-out: TI
Streptococcus agalactiae [19] = experiment: Antibacterial activity against Streptococcus agalactiae ATCC 12386 after 20 hrs by CLSI based-broth microdilution method; format: functional; settings: ATCC 12386, 20 h
Streptococcus pneumoniae [20] = experiment: Antibacterial activity against Streptococcus pneumoniae ATCC 49619 assessed as reduction in bacterial ATP production at 0.25 to 16 times MIC measured up to 6 hrs by BacTiter-Glo assay; format: functional, organism-based
Outline: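 Log-phase S. pneumoniae, about 1.5 × 10^6 CFU/mL in BHI containing compound at several concentrations, untreated control included; grown at 37 °C, 200 rpm, 5% CO2; samples taken at 0, 2, 4 and 6 h; ATP measured by BacTiter-Glo luminescence; triplicate.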

Bacillus subtilis [21] = experiment: Inhibition of RNAP subunit beta' interaction with sigma factor A assessed as RNAP delocalization from nucleoid at 0.5 times MIC incubated for 15 mins by confocal microscopy
Acinetobacter baumannii = experiment: Antibacterial activity against Acinetobacter baumannii ATCC 19606 after 20 hrs by CLSI based-broth microdilution method; format: functional; settings: ATCC 19606 = CIP 70.34 = JCM 6841, 20 h
Staphylococcus aureus [22] = experiment: Effect on total RNA level in Staphylococcus aureus ATCC 29213 at 1/4 to 1/8 times MIC by fluorimetric method; format: functional
Streptococcus pyogenes = experiment: Antibacterial activity against Streptococcus pyogenes ATCC 19615 after 20 hrs by CLSI based-broth microdilution method; format: functional; settings: ATCC 19615, 20 h
A549 = experiment: Cytotoxicity against human A549 cells after 48 to 72 hrs by MTT assay; format: cell-based

O=C(O)c1ccc(Cl)cc1NCc1ccc(Sc2ccc(Cl)c(Cl)c2)c([N+](=O)[O-])c1
Activity (Staphylococcus aureus [1]): Active
selectivity ratio [2]: 36
Activity (Staphylococcus aureus [3]): Active
IC50 [4]: 6.8 µM
Activity (Streptococcus agalactiae [5]): Active
Activity (Streptococcus agalactiae [6]): inactive
MIC (Enterobacter cloacae): > 256 mg/L
Activity (Streptococcus pneumoniae [7]): Active
MIC (Escherichia coli): > 256 mg/L
MIC (Staphylococcus aureus [8]): 4 mg/L (≈ 8.27 µM)
MIC [9]: 2 mg/L (≈ 4.13 µM)
Activity (Staphylococcus aureus [10]): inactive
Activity (Streptococcus pneumoniae [11]): Active
MIC (Pseudomonas aeruginosa): > 256 mg/L
Activity (Streptococcus pneumoniae [12]): inactive
MIC (Enterococcus faecalis): 4 mg/L (≈ 8.27 µM)
Activity (Staphylococcus aureus [13]): inactive
MIC [14]: 2 mg/L (≈ 4.13 µM)
MIC (Staphylococcus aureus [15]): 4 mg/L (≈ 8.27 µM)
inhibition (Bacillus subtilis [16]): Active
CC50 (HepG2): 74.4 µM
MIC (Klebsiella pneumoniae): > 256 mg/L
log(activity) (Streptococcus pneumoniae [17]): 2
selectivity ratio [18]: 37
MIC (Streptococcus agalactiae [19]): 2 mg/L (≈ 4.13 µM)
Activity (Streptococcus pneumoniae [20]): Active
inhibition (Bacillus subtilis [21]): Active
MIC (Acinetobacter baumannii): > 256 mg/L
Activity (Staphylococcus aureus [22]): Active
MIC (Streptococcus pyogenes): 1 mg/L (≈ 2.07 µM)
CC50 (A549): 75.7 µM
